OXTR potentiator – potentiates the human oxytocin receptor response; 320,000 tested, 0.061% active; CHO-OTR cells, Fluo-8 calcium fluorescence, potentiator mode; 0% = oxytocin EC15, 100% = EC100; P30559; AID 2445; activation, % at 3 µM;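 active = activation above that plate's cutoff, the mean activation of tested compounds plus 3 SD, cut at about 6.6% in these data, passing the limit was not always enough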;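 note: 100% uses oxytocin at 75 nM as the full agonist control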
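Material: CHO-OTR cells, human receptor; compound dosing: single dose, 3.0 µM nominal final compound concentration; schedule: 6 min compound pre-incubation at room temperature, 100 s kinetic read; measured by: kinetic Fluo-8 calcium fluorescence; read-out basis: % activation vs EC15 and EC100 oxytocin; controls: EC15 oxytocin alone as 0%, 75 nM oxytocin as 100%; replicates: singlicate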
TAAR1 antagonist – human TAAR1 antagonism; inhibition, % at 3 µM; CHO RD-HGA16 TAAR1, Fluo-8 calcium fluorescence, antagonist; AID 624466; Q96RJ0; 360,000 tested, 1.5% active;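 active = inhibition above a per-plate cutoff, the mean inhibition of test compounds on that plate plus 3 SD, cut at about 49% in these data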;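 note: 0% = DMSO plus EC80 beta-PEA response and 100% = DMSO alone without agonist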
Target sequence (Q96RJ0 whole entry, looked up): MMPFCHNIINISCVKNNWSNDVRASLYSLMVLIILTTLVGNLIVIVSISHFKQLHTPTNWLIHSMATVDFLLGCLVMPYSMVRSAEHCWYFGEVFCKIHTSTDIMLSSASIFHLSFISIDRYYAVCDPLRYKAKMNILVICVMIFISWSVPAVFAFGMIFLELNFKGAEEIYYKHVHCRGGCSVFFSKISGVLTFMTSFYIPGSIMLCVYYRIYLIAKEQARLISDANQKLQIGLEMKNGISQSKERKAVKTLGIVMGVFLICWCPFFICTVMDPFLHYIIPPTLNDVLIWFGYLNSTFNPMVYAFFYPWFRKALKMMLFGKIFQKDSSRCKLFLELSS
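System: CHO RD-HGA16 cells bearing hTAAR1. Reagent: EC80 β-phenethylamine stimulus. Schedule: seeding 17-24 h prior, 75-min 37 °C, 30-min RT dye loading. Signal: Fluo-8 intracellular calcium dye fluorescence, real-time kinetic reads. Read-out: % inhibition from peak post-agonist over basal fluorescence ratio. Benchmarks: vehicle wells and EC80 agonist wells. Replicates: n of 1.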
TAAR1 agonist – human TAAR1 agonism | Q96RJ0 | 360,000 tested, 0.99% active | CHO RD-HGA16 TAAR1, Fluo-8 calcium fluorescence; vehicle wells 0%, saturating PEA agonist 100% | AID 624467 | activation, % at 3 µM;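 active = activation above the mean activation of all test compounds in the run plus 3 SD, cut at about 38% in these data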
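Test system: RD-HGA16 (CHO) cells co-expressing Gα16 and hTAAR1; dosing: one-point dosing at 3 µM (nominal); timing: 17-24 h seeding, 75 min 37 °C dye, 30 min RT; signal: kinetic Fluo-8 calcium fluorescence; read-out basis: % activation relative to PEA EC100 response; controls: DMSO and PEA EC100; replicates: n 1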
OXTR ag – activates the human oxytocin receptor; activation, % at 3 µM; CHO-OTR cells, Fluo-8 calcium fluorescence; normalized: DMSO 0%, oxytocin 100%; P30559; 320,000 tested, 0.32% active; AID 2435;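 active = activation above the mean of all tested compounds plus 3 SD, cutoff set per screening run, cut at about 20% in these data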;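 note: peak over basal fluorescence ratio from a 100 s FLIPR kinetic read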
V1aR counter – counter-screen for oxytocin receptor agonists: human V1a receptor agonists; activation, % at 3 µM; 320,000 tested, 0.25% active; CHO-V1R cells, Fluo-8 calcium fluorescence, agonist mode; 0% DMSO, 100% 3 nM vasopressin;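 active = activation above the mean activation of all tested compounds plus 3 SD, per screening run, cut at about 20% in these data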;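 note: signal is peak over basal fluorescence ratio across a 100 second FLIPR read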
TAAR1 ag confirm – human TAAR1 agonism, confirmed; shares compounds with TAAR1 agonist; CHO RD-HGA16 TAAR1, Fluo-8 calcium fluorescence; scaled: DMSO 0%, maximal phenethylamine 100%; activation, % at 3 µM; 2,400 tested, 82% active; AID 651783;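 active = activation above a cutoff set at the run's mean compound activation plus 3 SD, cut at about 39% in these data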
Ga16 nonsel ag – nonselective agonist in parental cells, TAAR1 agonist counter-screen; shares compounds with TAAR1 agonist; 2,400 tested, 50% active; activation, % at 3 µM; CHO-Ga16 parental, Fluo-8 calcium fluorescence; normalized to maximal ATP response, DMSO zero;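 active = activation above the run cutoff, the mean activation over all tested wells plus 3 SD, cut at about 12% in these data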;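 note: 0% = DMSO wells and 100% = maximal ATP response on the peak over basal ratio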
TAAR1 desensitize – TAAR1 response desensitization, agonist counter-screen; AID 651951; shares compounds with TAAR1 agonist; 2,400 tested, 46% active; inhibition, % at 3 µM; CHO RD-HGA16 hTAAR1, Fluo-8 calcium, beta-PEA response inhibition;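 active = inhibition above the run cutoff, the mean inhibition of all test compounds plus 3 SD, cut at about 49% in these data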;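 note: beta-PEA stimulus applied at its EC80; loss of beta-PEA calcium signal after compound pretreatment read as receptor desensitization; 0% = DMSO with beta-PEA at EC80 and 100% = DMSO alone without agonist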
Ga16 nonsel ant – counter-screen for TAAR1 agonists: nonselective Ga16 antagonists; shares compounds with TAAR1 agonist; 2,400 tested, 39% active; CHO-Ga16 ATP-induced calcium, Fluo-8 fluorescence; AID 651952; inhibition, % at 3 µM;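 active = inhibition above the plate's mean compound inhibition plus 3 SD, computed per plate, cut at about 22% in these data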;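 note: 0% = EC80 ATP with DMSO and 100% = DMSO wells without ATP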
* hit, by the source's call; . = no result shown. Rows were chosen to be rich in hits. Some 2.3% of all compounds tested hit in one or more screens of this group.

SMILES | OXTR potentiator | TAAR1 antagonist | TAAR1 agonist | OXTR ag | V1aR counter | TAAR1 ag confirm | Ga16 nonsel ag | TAAR1 desensitize | Ga16 nonsel ant
CCc1ccc(Cn2nnc(C(=O)Nc3ccc(OC)cc3OC)c2N)cc1 | -6 | 10 | 72* | 29* | 24* | 60* | 22* | 25 | 20
COC(=O)C1=C(C)N(Cc2ccccc2C(F)(F)F)C(=NCc2cccc(C(F)(F)F)c2)NC1CCc1ccccc1 (centres undefined) | . | -19 | 2 | . | . | . | . | . | .
O=C(NCC(=O)N(c1ccc(F)cc1)C(C(=O)NCC1CCCO1)c1ccccc1)c1ccco1 (centres undefined) | -12 | 25 | 9 | 0 | 0 | . | . | . | .
O=C(Nc1ccccc1)c1ccc(-c2ccccc2Cl)o1 | -12 | 1 | 7 | -1 | -1 | . | . | . | .
CC(C)c1csc(CN2CCN(CCc3ccccc3)C(CCO)C2)n1 (centres undefined) | -7 | -2 | 1 | 1 | 2 | . | . | . | .
CCN(CC)S(=O)(=O)c1ccc(N2CCN(c3cccc(OC)c3)CC2)c([N+](=O)[O-])c1 | -10 | 6 | 0 | 2 | 2 | . | . | . | .
Cc1ccc(NC(=O)C2CCN(c3ncnc4sc(C)c(C)c34)CC2)cc1S(=O)(=O)N(C)C | -7 | 34 | 7 | -1 | 0 | . | . | . | .
COc1ccc(C(=O)NCC(c2cccs2)N2CCc3ccccc32)cc1OC (centres undefined) | -6 | -16 | 0 | -2 | -2 | . | . | . | .
Cc1ccc(CN2C(=O)C(CC(C)C)Nc3ncnc(N4CCN(c5ccccc5)CC4)c32)cc1 (centres undefined) | -8 | 33 | 0 | -1 | 1 | . | . | . | .
Cc1sc(NC(=O)C2CCCCC2C(=O)O)c(C(N)=O)c1-c1ccc(C(C)(C)C)cc1 (centres undefined) | -5 | 46 | 67* | 0 | 0 | 43* | 20* | 40 | 13
CCc1ccc(OCC(=O)NNC(=O)c2cc3ccccc3o2)cc1 | -14 | 71* | 75* | 0 | 0 | 15 | 5 | 6 | 11
COc1ccc(-c2nn(-c3ccccc3)cc2C(=O)N(C)CC(=O)Nc2cccc(F)c2)cc1 | -2 | 20 | 2 | 0 | 1 | . | . | . | .
FC(F)(F)c1cc(CCN2CCNC[C@H]2Cc2cccc3ccccc23)cc(C(F)(F)F)c1 | -2 | 95* | 84* | 1 | 1 | 51* | 28* | 40 | 40*
O=C(CCCN1C(=O)/C(=C/c2ccccc2Cl)SC1=S)NNC(=O)c1cccnc1 | -10 | -29 | -1 | 2 | 2 | . | . | . | .
CCCOc1c(OC)cccc1C1CC(=O)Nc2cc3c(cc21)OCCO3 (centres undefined) | -9 | -12 | 39* | 0 | -1 | 10 | 9 | -10 | -2
O=C(O)c1ccc(N/N=C/C(Br)=C/c2ccccc2)cc1 | -5 | 60* | 122* | 5 | 5 | 33 | 19* | 34 | 21
COc1ccc(C(=O)Nc2cccc(-c3nnc(-c4ccco4)o3)c2)cc1 | -7 | 39 | 18 | -2 | -1 | . | . | . | .
COc1ccc(/C=N/NC(=O)c2ccc(NC(=O)c3ccccc3Br)cc2)cc1 | -5 | 47 | 6 | 1 | 4 | . | . | . | .
Cc1ccc2[nH]c(=O)c(CN(CCc3ccccc3)Cc3nnnn3CC3CCCO3)cc2c1 (centres undefined) | -8 | 79* | 87* | -1 | 0 | 54* | 5 | 20 | 14
CCc1ccc(-c2nc(CN3CCC(C(=O)N4CCN(c5ccccn5)CC4)CC3)c(C)o2)cc1 | -11 | -16 | 13 | 17 | 14 | . | . | . | .
COc1ccc(CC(=O)NC(=S)NNC(=O)COc2c(C)cccc2C)cc1 | -4 | 53* | 94* | 5 | 1 | 93* | 61* | 64* | 47*
COc1ccc(NC(=O)N2CCc3ccccc3C2)cc1 | . | -11 | 52* | . | . | 47* | 1 | -2 | -3
Cc1n[nH]c(C)c1CCN(C)C(=O)C1CCC(=O)N(CC2CCCCC2)C1 (centres undefined) | -4 | -11 | 1 | 0 | 0 | . | . | . | .
Cc1ccccc1C(=O)Nc1cccc(NC(=S)NC(=O)c2cccs2)c1 | -8 | -11 | 4 | -1 | 2 | . | . | . | .
O=C(NCCc1ccccc1)c1ccc(Br)o1 | -1 | 27 | 67* | -1 | -1 | 77* | 3 | 40 | 1
COc1ccc(Cc2nnc(NC(=O)CSc3ccccc3)s2)cc1 | -8 | 50* | 49* | 0 | 6 | 8 | 0 | 3 | 7
CN(c1ccccc1)S(=O)(=O)c1cccc(NC(=O)Cn2cnc3ccccc3c2=O)c1 | -20 | 9 | 7 | 6 | 10 | . | . | . | .
Cc1ccc(O)c(NC(=S)NC(=O)Cc2ccc(Cl)cc2)c1 | -24 | 106* | 155* | 73* | 79* | 140* | 117* | 106* | 102*
CN1CCC(OC(=O)c2ccc(Br)cc2)CC1 | -5 | -2 | 15 | 2 | 1 | . | . | . | .
